Data set [1] concerns Toxoplasma gondii. Description: Antiparasitic activity against transgenic Toxoplasma gondii expressing Cryptosporidium parvum IMPDH. Format: functional, organism-based. The method in brief:
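Engineered T. gondii strain that depends on CpIMPDH for guanine nucleotide synthesis, run alongside the wild-type RH strain, whose native eukaryotic IMPDH also gauges host-cell cytotoxicity. Antiparasitic EC50 is the average of three independent determinations unless otherwise stated, with some values from two determinations.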

For data set [2], the target named is Inosine-5'-monophosphate dehydrogenase 2 (Homo sapiens, UniProt P12268). As to the kind of experiment: Inhibition of human IMPDH2.
Data set [3] addresses T1, Inosine-5'-monophosphate dehydrogenase (Cryptosporidium parvum, UniProt Q8T6T2).
T1 sequence (Q8T6T2 whole entry): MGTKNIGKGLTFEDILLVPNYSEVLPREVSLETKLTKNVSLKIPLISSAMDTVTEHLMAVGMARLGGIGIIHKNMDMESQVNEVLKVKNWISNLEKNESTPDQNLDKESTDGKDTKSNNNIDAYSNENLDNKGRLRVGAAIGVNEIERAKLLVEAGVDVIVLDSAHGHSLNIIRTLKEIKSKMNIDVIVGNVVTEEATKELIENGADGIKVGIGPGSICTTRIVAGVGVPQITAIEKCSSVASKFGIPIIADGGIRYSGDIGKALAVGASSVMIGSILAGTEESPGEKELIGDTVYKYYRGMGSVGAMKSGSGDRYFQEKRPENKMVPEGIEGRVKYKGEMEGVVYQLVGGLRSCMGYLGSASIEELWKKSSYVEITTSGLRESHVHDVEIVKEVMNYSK
As to the kind of experiment: Inhibition of Cryptosporidium parvum N-terminal His6-tagged IMPDH-mediated NADH production expressed in Escherichia coli BL21(DE3) preincubated for 5 mins prior to substrate addition by fluorescence assay in presence of BSA. The essentials: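 Same CpIMPDH fluorescence assay (10 nM enzyme, 300 μM NAD, 150 μM IMP, pH 8.0 Tris buffer, 25 °C, 5 min inhibitor preincubation), run with 0.05% fatty-acid-free BSA added to gauge nonspecific protein binding. Quadruplicate points; IC50 averaged over three determinations.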

Data set [4] deals with T1, Inosine-5'-monophosphate dehydrogenase. As to the kind of experiment: Inhibition of Cryptosporidium parvum N-terminal His6-tagged IMPDH-mediated NADH production expressed in Escherichia coli BL21(DE3) preincubated for 5 mins prior to substrate addition by fluorescence assay.
Data set [5] has as its target T2, Inosine-5'-monophosphate dehydrogenase (Cryptosporidium parvum) (UniProt Q8T6T2).
T2 sequence (whole entry): T1 sequence (Q8T6T2 whole entry)

Data set [6] concerns the target T2, Inosine-5'-monophosphate dehydrogenase (Cryptosporidium parvum). The source holds these as a separate data set.
For data set [7], the system named is Toxoplasma gondii. As to the kind of experiment: Selectivity ratio of EC50 for wild-type Toxoplasma gondii to EC50 for Toxoplasma gondii expressing Cryptosporidium parvum IMPDH. Format: functional.
A short description of data set [8]: Cytotoxicity against African green monkey COS cells after 3 days by Alamar blue assay. Format: cell-based. Particulars: chlorocebus aethiops, read-out: LD50. The method in brief: (§1)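 Tested in parallel against HeLa, HEK293, COS and CHO cells. Viability was read as metabolic activity by alamarBlue and expressed as LD50.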
On the technique in general: The colour change of resazurin is a common sign of viable cells or microbes.

The nature of data set [9]: Cytotoxicity against CHO cells after 3 days by Alamar blue assay. Format: cell-based, Cricetulus griseus. Particulars: chinese hamster, read-out: LD50. The method in brief: as §1
Data set [10] is described as follows: Cytotoxicity against human HEK293 cells after 3 days by Alamar blue assay. The note with it: read-out: LD50. Format: cell-based. The method in brief: as §1
A short description of data set [11]: Cytotoxicity against human HeLa cells after 3 days by Alamar blue assay. Format: cell-based. Particulars: read-out: LD50. The method in brief: as §1
For data set [12], the system named is Toxoplasma gondii. Description: Antiparasitic activity against wild-type Toxoplasma gondii expressing eukaryotic IMPDH. Format: functional, organism-based.
Data set [13] relates to Liver. Description: Half life in mouse liver microsomes by LC/MS/MS analysis. Format: ADME, Microsome. The method in brief:
(§2)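 Incubation with mouse liver microsomes at 37 °C, with and without NADPH. Percent of compound remaining measured at several time points; half-life from a fit to first-order decay.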

Data set [14] relates to Liver. Description: Half life in mouse liver microsomes by LC/MS/MS analysis in presence of NADPH. Format: ADME, Microsome. The essentials:
as §2

The term EC50 denotes the midpoint of the concentration-response curve. Broadly, the IC50 is the concentration that gives 50% inhibition. For `C[C@H](Oc1cccc2ccccc12)C(=O)Nc1ccc2oc(-c3cncs3)nc2c1`, the EC50 in the data set on Toxoplasma gondii [1] was 0.3 µM. In addition, the IC50 in [2] is greater than 5 µM; in [3], 0.004 µM; in data set [4] it was 0.0027 µM. In addition, the values for the Kis in data set [5] and in [6] were 0.9 nM and 1.6 nM, respectively.
As for `CC(Oc1ccc(Cl)cc1Cl)C(=O)Nc1ccc2oc(-c3ccncc3)nc2c1` (stereo not given), in the data set on Toxoplasma gondii [1], the midpoint of the response, the EC50, lay at 0.65 µM. Moreover, the IC50 is greater than 5 µM in data set [2], 0.12 µM in [3] and 0.044 µM in [4]. In addition, the results for the Kis in data set [5] and in [6] were 33 nM and 58 nM, respectively.
With `C[C@H](Oc1cccc(Cl)c1Cl)C(=O)Nc1ccc2nc(-c3ccncc3)oc2c1`, the “Ratio EC50” value in the data set with Toxoplasma gondii [7] worked out at 150. The CC50 at 72 h in data set [8], in data set [9], in data set [10] and in data set [11] was greater than 50 µM throughout. For the same compound, the EC50 with Toxoplasma gondii [1] was found to be 0.02 µM; in the data set on Toxoplasma gondii [12], 3 µM. Further, the t1/2 in the data set with Liver [13] amounted to 9 min; with Liver [14], 10 min. For the same compound, the values for the 50% inhibitory concentration (IC50) in [2], in data set [3] and in [4] were greater than 5 µM, 0.004 µM and 0.0006 µM, respectively.
In the case of `CC(Oc1ccccc1Cl)C(=O)Nc1ccc2oc(-c3ccncc3)nc2c1` (stereo not given), in the data set on Toxoplasma gondii [7], the “Ratio EC50” value is reported as 3. The CC50 at 72 h in data set [8] is greater than 50 µM; in [9] it was greater than 50 µM; in data set [10], 12.5 µM; in data set [11], greater than 50 µM. In addition, the EC50 came to 0.9 µM in the data set with Toxoplasma gondii [1] and 3 µM in the data set with Toxoplasma gondii [12]. For the same compound, the IC50 was greater than 5 µM in data set [2], 0.05 µM in data set [3] and 0.019 µM in data set [4].
Regarding `CC(Oc1cccc(Cl)c1Cl)C(=O)Nc1ccc2oc(-c3ccncc3)nc2c1` (stereo not given), the “Ratio EC50” value with Toxoplasma gondii [7] is on record as 40. Further, the CC50 at 72 h in [8], in data set [9], in [10] and in data set [11] was greater than 50 µM each time. Also, the EC50 in the data set on Toxoplasma gondii [1] worked out at 0.22 µM; in the data set on Toxoplasma gondii [12], 8 µM. In addition, the values for the IC50 in [2], in [3] and in data set [4] were greater than 5 µM, 0.011 µM and 0.003 µM, respectively.
For the compound `C[C@@H](C(=O)Nc1ccc2oc(-c3ccncc3)nc2c1)c1ccccc1`, the EC50 in the data set on Toxoplasma gondii [1] was determined as 0.4 µM. In addition, the t1/2 with Liver [13] turned out to be 130 min; in the data set on Liver [14], 43 min. In addition, the half-inhibitory concentration (IC50) is greater than 5 µM in data set [2], 0.028 µM in data set [3] and 0.0223 µM in [4]. Besides, the figures for the Kis in [5] and in [6] were 40 nM and 100 nM, respectively.
In the case of `C[C@H](Nc1cccc(Cl)c1Cl)C(=O)Nc1ccc2oc(-c3ccncc3)nc2c1`, the CC50 at 72 h in [8], in data set [9], in data set [10] and in data set [11] was greater than 50 µM each time. Besides, the t1/2 with Liver [13] is listed as 110 min; in the data set with Liver [14], 44 min. Moreover, the IC50 in data set [2] was greater than 5 µM; in data set [4] it was 0.0005 µM.
For `COc1ccc(OC(C)C(=O)Nc2ccc3oc(-c4ccncc4)nc3c2)cc1` (stereo not given), the “Ratio EC50” value in the data set with Toxoplasma gondii [7] was greater than 50. For the same compound, the CC50 at 72 h in data set [8], in data set [9], in data set [10] and in [11] was greater than 50 µM each time. In addition, the figures for the EC50 in the data set with Toxoplasma gondii [1] and with Toxoplasma gondii [12] were 0.5 µM and greater than 25 µM, respectively. In addition, the IC50 in [2] is greater than 5 µM; in data set [3], 0.034 µM; in [4], 0.028 µM.
With `C[C@H](Oc1cccc(Cl)c1Cl)C(=O)Nc1cc(Cl)c2oc(-c3ccncc3)nc2c1`, the values for the half-inhibitory concentration (IC50) in data set [2], in data set [3] and in data set [4] were greater than 5 µM, 0.6 µM and 0.24 µM, respectively. Also, the results for the Kis in data set [5] and in [6] were 150 nM and 210 nM, respectively.

For the origin of these results see ChEMBL document CHEMBL2346559, “Optimization of benzoxazole-based inhibitors of Cryptosporidium parvum inosine 5'-monophosphate dehydrogenase” (J Med Chem, 2013).
